Data published in PMC6030701 (EMBO Reports, 2018).

Experiments:
MSP domain of MOSPD2 = molecular target: T1, MSP domain of MOSPD2 (Homo sapiens, UniProt Q8NHP6); assay: Liposome aggregation; type: biochemical; conditions: DLS, 25°C
T1 sequence (Q8NHP6 282-490): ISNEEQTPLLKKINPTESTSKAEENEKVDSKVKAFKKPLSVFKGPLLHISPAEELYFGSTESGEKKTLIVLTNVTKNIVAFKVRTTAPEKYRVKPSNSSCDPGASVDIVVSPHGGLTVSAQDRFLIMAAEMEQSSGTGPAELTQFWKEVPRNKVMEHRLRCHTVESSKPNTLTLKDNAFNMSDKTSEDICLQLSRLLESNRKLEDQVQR

[1] = test system: RD/LD mutant MSP domain of MOSPD2; assay: Liposome aggregation; type: biochemical; conditions: DLS, 25°C, FFAT peptide 380 nM, RD/LD mutant MSP 760 nM
STARD3 = assay: MSP domain pull-down, STARD3; type: binding; conditions: 6His MSP on NTA-Ni2+ resin, HeLa/STARD3 protein extract, Western blot
Procedure, shortened: (§1)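 6His-tagged MSP domain (residues 282–490), from E. coli BL21 DE3 (1 mM IPTG, 20°C, 16 h), purified on Ni-NTA and by gel filtration. HeLa stable-line extract in PDB2 incubated 2.5 h, 4°C. Laemmli elution; blotted for STARD3, His, actin.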

STARD3 FA/YA = assay: MSP domain pull-down, STARD3 FA/YA mutant; type: binding; conditions: 6His MSP on NTA-Ni2+ resin, HeLa/STARD3 FA/YA protein extract, Western blot
Procedure, shortened: as §1

SEC = molecular target: the molecule itself; assay: SEC

WCSGKGDMSDEDDENEFFDAPEIITMPENLGH [FFAT‐containing peptide]
size of liposome aggregates at end of kinetics (MSP domain of MOSPD2; FFAT peptide 380 nM, MSP MOSPD2 WT 760 nM): 479 ± 87 nm | size of free liposomes (MSP domain of MOSPD2; size distribution analysis): 97 ± 15 nm | liposome aggregation [1]: no aggregation was observed

B1: wild‐type MSP domain of MOSPD2: recombinant MSP domain of MOSPD2 [282–490], expressed in E. coli (protein)
chain: ISNEEQTPLLKKINPTESTSKAEENEKVDSKVKAFKKPLSVFKGPLLHISPAEELYFGSTESGEKKTLIVLTNVTKNIVAFKVRTTAPEKYRVKPSNSSCDPGASVDIVVSPHGGLTVSAQDRFLIMAAEMEQSSGTGPAELTQFWKEVPRNKVMEHRLRCHTVESSKPNTLTLKDNAFNMSDKTSEDICLQLSRLLESNRKLEDQVQR
modifications: left off: 6His, C-terminal, kept
interaction with STARD3 (STARD3): interacted specifically with STARD3 | interaction with STARD3 FA/YA (STARD3 FA/YA): not with the STARD3 FA/YA mutant

B2: MSP domain and coiled‐coil of VAP‐A [8–212], wild type (domain or fragment, human, UniProt Q9P0L0 8-212, looked up)
chain: MAKHEQILVLDPPTDLKFKGPFTDVVTTNLKLRNPSDRKVCFKVKTTAPRRYCVRPNSGIIDPGSTVTVSVMLQPFDYDPNEKSKHKFMVQTIFAPPNTSDMEAVWKEAKPDELMDSKLRCVFEMPNENDKLNDMEPSKAVPLNASKQDGPMPKPHSVSLNDTETRKLMEECKRLQGEMMKLSEENRHLRDEGLRLRKVAHSDKP
stoichiometry N (SEC): 2
